Measurements published in ChEMBL document CHEMBL4229342, “Synthesis of novel proxyphylline derivatives with dual Anti-Candida albicans and anticancer activity” (Eur J Med Chem, 2018).

Key:
Assay type in all cases: functional
CCRF-CEM [1] = experiment: Antiproliferative activity against human CCRF-CEM cells assessed as cell viability at 25 uM after 72 hrs by MTT assay; details: read-out: Activity
Method in brief: (§1)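 MTT viability assay in CCRF-CEM and MCF-7 cells after 72 h exposure at 25, 50, 100 and 200 µM. Results are relative to control cells without inhibitor in 0.5% DMSO. Done in triplicate; values are means ± SD of three independent experiments.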

CCRF-CEM [2] = experiment: Antiproliferative activity against human CCRF-CEM cells assessed as cell viability at 50 uM after 72 hrs by MTT assay; details: read-out: Activity; method in brief: as §1
CCRF-CEM [3] = experiment: Antiproliferative activity against human CCRF-CEM cells assessed as cell viability at 100 uM after 72 hrs by MTT assay; details: read-out: Activity; method in brief: as §1
CCRF-CEM [4] = experiment: Antiproliferative activity against human CCRF-CEM cells assessed as cell viability at 200 uM after 72 hrs by MTT assay; details: read-out: Activity; method in brief: as §1
MCF7 [5] = experiment: Antiproliferative activity against human MCF7 cells assessed as cell viability at 25 uM after 72 hrs by MTT assay; details: MCF7, 72 h, read-out: Activity; method in brief: as §1
MCF7 [6] = experiment: Antiproliferative activity against human MCF7 cells assessed as cell viability at 50 uM after 72 hrs by MTT assay; details: MCF7, 72 h, read-out: Activity; method in brief: as §1
MCF7 [7] = experiment: Antiproliferative activity against human MCF7 cells assessed as cell viability at 100 uM after 72 hrs by MTT assay; details: MCF7, 72 h, read-out: Activity; method in brief: as §1
MCF7 [8] = experiment: Antiproliferative activity against human MCF7 cells assessed as cell viability at 200 uM after 72 hrs by MTT assay; details: MCF7, 72 h, read-out: Activity; method in brief: as §1
Candida albicans [9] = experiment: Growth inhibition of Candida albicans ATCC 90028 at 16 ug/ml incubated for 18 hrs at 35 degC by broth microdilution method relative to control; details: ATCC 90028, 18 h, read-out: GI
Candida albicans [10] = experiment: Growth inhibition of Candida albicans ATCC 90028 at 16 ug/ml incubated for 48 hrs at 35 degC by broth microdilution method relative to control; details: ATCC 90028, 48 h, read-out: GI
Candida albicans [11] = experiment: Growth inhibition of Candida albicans ATCC 90028 at 8 ug/ml incubated for 18 hrs at 35 degC by broth microdilution method relative to control; details: ATCC 90028, 18 h, read-out: GI
Candida albicans [12] = experiment: Growth inhibition of Candida albicans ATCC 90028 at 8 ug/ml incubated for 48 hrs at 35 degC by broth microdilution method relative to control; details: ATCC 90028, 48 h, read-out: GI
Candida albicans [13] = experiment: Growth inhibition of Candida albicans ATCC 90028 at 4 ug/ml incubated for 18 hrs at 35 degC by broth microdilution method relative to control; details: ATCC 90028, 18 h, read-out: GI
Candida albicans [14] = experiment: Growth inhibition of Candida albicans ATCC 90028 at 8 ug/ml incubated for 4 hrs at 35 degC by broth microdilution method relative to control; details: ATCC 90028, 4 h, read-out: GI
Candida albicans [15] = experiment: Growth inhibition of Candida albicans ATCC 90028 at 2 ug/ml incubated for 18 hrs at 35 degC by broth microdilution method relative to control; details: ATCC 90028, 18 h, read-out: GI
Candida albicans [16] = experiment: Growth inhibition of Candida albicans ATCC 90028 at 2 ug/ml incubated for 4 hrs at 35 degC by broth microdilution method relative to control; details: ATCC 90028, 4 h, read-out: GI
Candida albicans [17] = experiment: Growth inhibition of Candida albicans ATCC 90028 at 1 ug/ml incubated for 18 hrs at 35 degC by broth microdilution method relative to control; details: ATCC 90028, 18 h, read-out: GI
Candida albicans [18] = experiment: Growth inhibition of Candida albicans ATCC 90028 at 1 ug/ml incubated for 4 hrs at 35 degC by broth microdilution method relative to control; details: ATCC 90028, 4 h, read-out: GI
Candida albicans [19] = experiment: Growth inhibition of Candida albicans ATCC 90028 at 0.5 ug/ml incubated for 18 hrs at 35 degC by broth microdilution method relative to control; details: ATCC 90028, 18 h, read-out: GI
Candida albicans [20] = experiment: Growth inhibition of Candida albicans ATCC 90028 at 0.5 ug/ml incubated for 4 hrs at 35 degC by broth microdilution method relative to control; details: ATCC 90028, 4 h, read-out: GI
Candida albicans [21] = experiment: Growth inhibition of Candida albicans ATCC 90028 at 0.25 ug/ml incubated for 18 hrs at 35 degC by broth microdilution method relative to control; details: ATCC 90028, 18 h, read-out: GI
Candida albicans [22] = experiment: Growth inhibition of Candida albicans ATCC 90028 at 0.25 ug/ml incubated for 4 hrs at 35 degC by broth microdilution method relative to control; details: ATCC 90028, 4 h, read-out: GI
Candida albicans [23] = experiment: Growth inhibition of Candida albicans ATCC 90028 at 0.125 ug/ml incubated for 18 hrs at 35 degC by broth microdilution method relative to control; details: ATCC 90028, 18 h, read-out: GI
Candida albicans [24] = experiment: Growth inhibition of Candida albicans ATCC 90028 at 0.125 ug/ml incubated for 4 hrs at 35 degC by broth microdilution method relative to control; details: ATCC 90028, 4 h, read-out: GI
Candida albicans [25] = experiment: Growth inhibition of Candida albicans ATCC 90028 at 0.0625 ug/ml incubated for 18 hrs at 35 degC by broth microdilution method relative to control; details: ATCC 90028, 18 h, read-out: GI
Candida albicans [26] = experiment: Growth inhibition of Candida albicans ATCC 90028 at 0.0625 ug/ml incubated for 4 hrs at 35 degC by broth microdilution method relative to control; details: ATCC 90028, 4 h, read-out: GI
Candida albicans [27] = experiment: Growth inhibition of Candida albicans ATCC 90028 at 0.0313 ug/ml incubated for 18 hrs at 35 degC by broth microdilution method relative to control; details: ATCC 90028, 18 h, read-out: GI
Candida albicans [28] = experiment: Growth inhibition of Candida albicans ATCC 90028 at 0.0313 ug/ml incubated for 4 hrs at 35 degC by broth microdilution method relative to control; details: ATCC 90028, 4 h, read-out: GI
Candida albicans [29] = experiment: Fungicidal activity against Candida albicans ATCC 90028 assessed as log reduction in cell viability at 16 ug/ml after 48 hrs at 35 degC
Method in brief: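 MFC assay on C. albicans ATCC 90028 following M27-A3, at the molar equivalent of 16 µg/mL. CFU of treated cells were compared with CFU of the untreated inoculum. Activity is given as lg R = lg CFU/mL control − lg CFU/mL treated, and lg R ≥3 was defined as fungicidal. Values are means of two independent experiments.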

## COC(C(=O)OC(C)Cn1cnc2c1c(=O)n(C)c(=O)n2C)c1ccc(C(C)(C)C)cc1 (configuration not stated)
CCRF-CEM [1]
  viability at 25 µM: 75.8%
CCRF-CEM [2]
  viability at 50 µM: 55.3%
CCRF-CEM [3]
  viability at 100 µM: 28.6%
CCRF-CEM [4]
  viability at 200 µM: 0%
MCF7 [5]
  viability at 25 µM: 82.2%
MCF7 [6]
  viability at 50 µM: 79.5%
MCF7 [7]
  viability at 100 µM: 63.5%
MCF7 [8]
  viability at 200 µM: 35%
Candida albicans [9]
  inhibition of growth at 16 µg/mL: 99.8%
Candida albicans [10]
  inhibition of growth at 16 µg/mL: 99.2%
Candida albicans [11]
  inhibition of growth at 8 µg/mL: 100%
Candida albicans [12]
  inhibition of growth at 8 µg/mL: 99.7%
Candida albicans [13]
  inhibition of growth at 4 µg/mL: 99.9%
Candida albicans [14]
  inhibition of growth at 8 µg/mL: 99.5%
Candida albicans [15]
  inhibition of growth at 2 µg/mL: 99.9%
Candida albicans [16]
  inhibition of growth at 2 µg/mL: 99.2%
Candida albicans [17]
  inhibition of growth at 1 µg/mL: 99.8%
Candida albicans [18]
  inhibition of growth at 1 µg/mL: 99.4%
Candida albicans [19]
  inhibition of growth at 0.5 µg/mL: 99.7%
Candida albicans [20]
  inhibition of growth at 0.5 µg/mL: 98.9%
Candida albicans [21]
  inhibition of growth at 0.25 µg/mL: 100%
Candida albicans [22]
  inhibition of growth at 0.25 µg/mL: 99.3%
Candida albicans [23]
  inhibition of growth at 0.125 µg/mL: 100%
Candida albicans [24]
  inhibition of growth at 0.125 µg/mL: 99.2%
Candida albicans [25]
  inhibition of growth at 0.0625 µg/mL: 99.9%
Candida albicans [26]
  inhibition of growth at 0.0625 µg/mL: 99%
Candida albicans [27]
  inhibition of growth at 0.0313 µg/mL: 99.8%
Candida albicans [28]
  inhibition of growth at 0.0313 µg/mL: 99.4%
Candida albicans [29]
  log(activity): 0.2

## COC(C(=O)OC(C)Cn1cnc2c1c(=O)n(C)c(=O)n2C)c1cccc2ccccc12 (configuration not stated)
CCRF-CEM [1]
  viability at 25 µM: 96.6%
CCRF-CEM [2]
  viability at 50 µM: 87.9%
CCRF-CEM [3]
  viability at 100 µM: 51.4%
CCRF-CEM [4]
  viability at 200 µM: 34.6%
MCF7 [5]
  viability at 25 µM: 92.6%
MCF7 [6]
  viability at 50 µM: 87.7%
MCF7 [7]
  viability at 100 µM: 83.3%
MCF7 [8]
  viability at 200 µM: 76.9%
Candida albicans [9]
  inhibition of growth at 16 µg/mL: 99.8%
Candida albicans [10]
  inhibition of growth at 16 µg/mL: 99.4%
Candida albicans [11]
  inhibition of growth at 8 µg/mL: 100%
Candida albicans [12]
  inhibition of growth at 8 µg/mL: 99.6%
Candida albicans [13]
  inhibition of growth at 4 µg/mL: 99.5%
Candida albicans [14]
  inhibition of growth at 8 µg/mL: 99%
Candida albicans [15]
  inhibition of growth at 2 µg/mL: 99.9%
Candida albicans [16]
  inhibition of growth at 2 µg/mL: 99.3%
Candida albicans [17]
  inhibition of growth at 1 µg/mL: 100%
Candida albicans [18]
  inhibition of growth at 1 µg/mL: 99.3%
Candida albicans [19]
  inhibition of growth at 0.5 µg/mL: 100%
Candida albicans [20]
  inhibition of growth at 0.5 µg/mL: 99.1%
Candida albicans [21]
  inhibition of growth at 0.25 µg/mL: 99.9%
Candida albicans [22]
  inhibition of growth at 0.25 µg/mL: 98.9%
Candida albicans [23]
  inhibition of growth at 0.125 µg/mL: 100%
Candida albicans [24]
  inhibition of growth at 0.125 µg/mL: 100%
Candida albicans [25]
  inhibition of growth at 0.0625 µg/mL: 100%
Candida albicans [26]
  inhibition of growth at 0.0625 µg/mL: 100%
Candida albicans [27]
  inhibition of growth at 0.0313 µg/mL: 100%
Candida albicans [28]
  inhibition of growth at 0.0313 µg/mL: 99.5%
Candida albicans [29]
  log(activity): 0.5

## CC(Cn1cnc2c1c(=O)n(C)c(=O)n2C)OC(=O)N1c2ccccc2Sc2ccccc21 (configuration not stated)
CCRF-CEM [1]
  viability at 25 µM: 105%
CCRF-CEM [2]
  viability at 50 µM: 77.4%
CCRF-CEM [3]
  viability at 100 µM: 33.8%
CCRF-CEM [4]
  viability at 200 µM: 47.1%
MCF7 [5]
  viability at 25 µM: 90.5%
MCF7 [6]
  viability at 50 µM: 89.9%
MCF7 [7]
  viability at 100 µM: 73.4%
MCF7 [8]
  viability at 200 µM: 37%
Candida albicans [9]
  inhibition of growth at 16 µg/mL: 100%
Candida albicans [10]
  inhibition of growth at 16 µg/mL: 99.2%
Candida albicans [11]
  inhibition of growth at 8 µg/mL: 99.7%
Candida albicans [12]
  inhibition of growth at 8 µg/mL: 99.2%
Candida albicans [13]
  inhibition of growth at 4 µg/mL: 99.9%
Candida albicans [14]
  inhibition of growth at 8 µg/mL: 99.5%
Candida albicans [15]
  inhibition of growth at 2 µg/mL: 99.8%
Candida albicans [16]
  inhibition of growth at 2 µg/mL: 99.2%
Candida albicans [17]
  inhibition of growth at 1 µg/mL: 99.8%
Candida albicans [18]
  inhibition of growth at 1 µg/mL: 99%
Candida albicans [19]
  inhibition of growth at 0.5 µg/mL: 99.8%
Candida albicans [20]
  inhibition of growth at 0.5 µg/mL: 99.5%
Candida albicans [21]
  inhibition of growth at 0.25 µg/mL: 100%
Candida albicans [22]
  inhibition of growth at 0.25 µg/mL: 99.5%
Candida albicans [23]
  inhibition of growth at 0.125 µg/mL: 99.9%
Candida albicans [24]
  inhibition of growth at 0.125 µg/mL: 99.2%
Candida albicans [25]
  inhibition of growth at 0.0625 µg/mL: 99.9%
Candida albicans [26]
  inhibition of growth at 0.0625 µg/mL: 99.2%
Candida albicans [27]
  inhibition of growth at 0.0313 µg/mL: 100%
Candida albicans [28]
  inhibition of growth at 0.0313 µg/mL: 99.3%
Candida albicans [29]
  log(activity): 0.3
